Data as given in ChEMBL document CHEMBL5230166, “Novel quinoline-piperazine hybrids: the design, synthesis and evaluation of antibacterial and antituberculosis properties” (RSC Med Chem, 2023).
Converted amounts (≈) assume the structure as drawn.

Key:
[1] = system: Staphylococcus aureus; experiment: Antibacterial activity against methicillin resistant Staphylococcus aureus ATCC 33591 assessed as inhibition of bacterial growth incubated for 22 to 24 hrs; assay type: functional; settings: time 22-24 hrs
Method in brief: (§1)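 Broth microdilution MIC. Strains were subcultured on Soybean Casein Digest Agar, and inocula were taken from mid-log culture, adjusted to McFarland (~10⁸ CFU/mL), then diluted to ~10⁵ CFU/mL. Serial dilutions ran from 64 to 0.03 µg/mL. Plates were incubated 22–24 h at 37 °C, in triplicate. MIC was the lowest concentration with no visible growth.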

[2] = system: Moraxella catarrhalis; experiment: Antibacterial activity against Moraxella catarrhalis ATCC 25238 assessed as inhibition of bacterial growth incubated for 22 to 24 hrs; assay type: functional; settings: time 22-24 hrs
Method in brief: (§2)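 Broth MIC referenced to an earlier protocol. Inocula come from mid-log cultures sub-cultured on soybean casein digest agar, adjusted to McFarland (~10⁸ CFU/mL), then diluted to ~10⁵ CFU/mL. Compounds and controls are serially diluted from 64 to 0.03 µg/mL. Tested in triplicate, read after 22–24 h at 37 °C. MIC is the lowest concentration with no visible growth.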

[3] = system: Enterococcus faecium; experiment: Antibacterial activity against Enterococcus faecium ATCC 49624 assessed as inhibition of bacterial growth incubated for 22 to 24 hrs; assay type: functional; settings: time 22-24 hrs; method in brief: as §2
[4] = system: Pseudomonas aeruginosa; experiment: Antibacterial activity against clinical isolate Pseudomonas aeruginosa AB 645 assessed as inhibition of bacterial growth incubated for 22 to 24 hrs; assay type: functional; settings: time 22-24 hrs
[5] = system: Staphylococcus aureus; experiment: Antibacterial activity against methicillin sensitive Staphylococcus aureus ATCC 29213 assessed as inhibition of bacterial growth incubated for 22 to 24 hrs; assay type: functional; settings: time 22-24 hrs; method in brief: as §2
[6] = system: Enterococcus faecalis; experiment: Antibacterial activity against vancomycin resistant Enterococcus faecalis ATCC 700802 assessed as inhibition of bacterial growth incubated for 22 to 24 hrs; assay type: functional; settings: time 22-24 hrs; method in brief: as §1
[7] = system: Escherichia coli; experiment: Antibacterial activity against clinical isolate Escherichia coli AB 117 assessed as inhibition of bacterial growth incubated for 22 to 24 hrs; assay type: functional; settings: time 22-24 hrs
[8] = system: Mycolicibacterium smegmatis; experiment: Antibacterial activity against Mycobacterium smegmatis ATCC 607 assessed as inhibition of bacterial growth incubated for 2 days by CLSI protocol based broth microdilution method; assay type: functional; settings: ATCC 607, 48 h, time 2 day
Method in brief: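 CLSI broth microdilution in Middlebrook 7H9 with 10% ADC. Compounds are dissolved in DMSO at 4.0 mg/mL (stock) and serially diluted from 64 to 0.015 µg/mL. Inoculum is ~10⁵ CFU/mL, checked by plating on 7H11 agar. Rifampin and levofloxacin are positive controls; drug-free broth with DMSO is the negative control. Growth inhibition is read after 2 days at 37 °C as MIC.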

[9] = system: Klebsiella pneumoniae; experiment: Antibacterial activity against clinical isolate Klebsiella pneumoniae AB 356 assessed as inhibition of bacterial growth incubated for 22 to 24 hrs; assay type: functional; settings: time 22-24 hrs
[10] = system: Mycobacterium tuberculosis; experiment: Antibacterial activity against Mycobacterium tuberculosis H37Rv ATCC 25618 assessed as inhibition of bacterial growth incubated for 2 days by CLSI protocol based broth microdilution method; assay type: functional; settings: H37Rv ATCC 25618, 48 h, time 2 day
[11] = system: Acinetobacter baumannii; experiment: Antibacterial activity against clinical isolate Acinetobacter baumannii BAA 747 assessed as inhibition of bacterial growth incubated for 22 to 24 hrs; assay type: functional; settings: time 22-24 hrs
[12] = system: Staphylococcus epidermidis; experiment: Antibacterial activity against clinical isolate methicillin resistant Staphylococcus epidermidis AB 735 assessed as inhibition of bacterial growth incubated for 22 to 24 hrs; assay type: functional; settings: time 22-24 hrs
[13] = system: A549; experiment: Cytotoxicity against human A549 cells assessed as cell viability at 143 uM relative to control; settings: a549, 143 µM
[14] = system: A549; experiment: Cytotoxicity against human A549 cells assessed as inhibition of cell growth upto 32 ug/ml; assay type: toxicity, cell-based; settings: dose < 32 µg/ml
Method in brief: (§3)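 MTT proliferation assay. A549 cells are seeded at 10000 cells/well and allowed to adhere at 37 °C, 5% CO₂. Compounds are added at 64 to 1 µg/mL (143 to 4.6 µM) in triplicate, with a DMSO vehicle control. Incubation is 24 h, then MTT (1 mg/mL) is added for 3 h at 37 °C.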

[15] = system: HEK293; experiment: Cytotoxicity against HEK293 cells assessed as inhibition of cell growth upto 64 ug/ml; assay type: toxicity, cell-based; settings: human, dose < 64 µg/ml
[16] = system: HepG2; experiment: Cytotoxicity against human HepG2 cells assessed as inhibition of cell growth upto 32 ug/ml; assay type: toxicity, cell-based; settings: dose < 32 µg/ml
Method in brief: (§4)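 MTT proliferation assay on HEK293 (normal embryonic kidney) or HepG2 (liver cancer) cells. Cells are seeded at 10000 cells/well and adhered at 37 °C, 5% CO₂. Compounds are tested at 64 to 1 µg/mL (143 to 4.6 µM) in triplicate, with a DMSO vehicle control. Incubation is 48 h, followed by MTT (1 mg/mL) for 3 h at 37 °C.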

[17] = system: HEK293; experiment: Cytotoxicity against HEK293 cells assessed as cell viability at 143 uM relative to control; settings: human, hek293, 143 µM
[18] = Cytotoxicity against human HepG2 cells assessed as inhibition of cell growth at 64 ug/ml relative to control; assay type: toxicity, cell-based; settings: at 64 µg/mL, read-out: Activity; method in brief: as §4
[19] = system: HepG2; experiment: Cytotoxicity against human HepG2 cells assessed as cell viability at 143 uM relative to control; settings: hepg2, 143 µM
[20] = Cytotoxicity against human A549 cells assessed as inhibition of cell growth at 64 ug/ml relative to control; assay type: toxicity, cell-based; settings: at 64 µg/mL, read-out: Activity; method in brief: as §3

Row | SMILES | MIC [1] | MIC [2] | MIC [3] | MIC [4] | MIC [5] | MIC [6] | MIC [7] | MIC [8] | MIC [9] | MIC [10] | MIC [11] | MIC [12] | viability [13] | Activity [14] | Activity [15] | Activity [16] | viability [17] | inhibition at 64 ug/ml [18] | viability [19] | inhibition at 64 ug/ml [20]
1 | COc1cc(CN2CCN(C(=O)c3cccc(Cl)c3)CC2)nc2ccc(F)cc12 | > 64 µg/mL | 64 µg/mL (≈ 155 µM) | > 64 µg/mL | > 64 µg/mL | > 64 µg/mL | > 64 µg/mL | > 64 µg/mL | > 64 µg/mL | > 64 µg/mL | > 64 µg/mL | > 64 µg/mL | > 64 µg/mL | – | – | – | – | – | – | – | –
2 | COc1cc(CN2CCN(C(=O)c3cccc(F)c3)CC2)nc2ccc(F)cc12 | > 64 µg/mL | > 64 µg/mL | > 64 µg/mL | > 64 µg/mL | > 64 µg/mL | > 64 µg/mL | > 64 µg/mL | > 64 µg/mL | > 64 µg/mL | > 64 µg/mL | > 64 µg/mL | > 64 µg/mL | – | – | – | – | – | – | – | –
3 | COc1ccc(C(=O)N2CCN(Cc3cc(OC)c4cc(F)ccc4n3)CC2)cc1 | > 64 µg/mL | > 64 µg/mL | > 64 µg/mL | > 64 µg/mL | > 64 µg/mL | > 64 µg/mL | > 64 µg/mL | > 64 µg/mL | > 64 µg/mL | > 64 µg/mL | > 64 µg/mL | > 64 µg/mL | – | – | – | – | – | – | – | –
4 | COc1cc(CN2CCN(C(=O)c3ccccc3F)CC2)nc2ccc(F)cc12 | > 64 µg/mL | > 64 µg/mL | > 64 µg/mL | > 64 µg/mL | > 64 µg/mL | > 64 µg/mL | > 64 µg/mL | > 64 µg/mL | > 64 µg/mL | > 64 µg/mL | > 64 µg/mL | > 64 µg/mL | – | – | – | – | – | – | – | –
5 | COc1cc(CN2CCN(S(=O)(=O)c3ccccc3F)CC2)nc2ccc(F)cc12 | 0.06 µg/mL (≈ 0.138 µM) | 0.03 µg/mL (≈ 0.0692 µM) | 0.5 µg/mL (≈ 1.15 µM) | > 64 µg/mL | 0.5 µg/mL (≈ 1.15 µM) | 2 µg/mL (≈ 4.61 µM) | 16 µg/mL (≈ 36.9 µM) | 0.5 µg/mL (≈ 1.15 µM) | > 64 µg/mL | 1 µg/mL (≈ 2.31 µM) | > 64 µg/mL | 16 µg/mL (≈ 36.9 µM) | 88.6% | Non-Toxic | Non-Toxic | Non-Toxic | 99.5% | < 12% | 91.8% | < 12%
6 | COc1cc(CN2CCN(C(=O)c3ccccc3C)CC2)nc2ccc(F)cc12 | > 64 µg/mL | > 64 µg/mL | > 64 µg/mL | > 64 µg/mL | > 64 µg/mL | > 64 µg/mL | > 64 µg/mL | > 64 µg/mL | > 64 µg/mL | > 64 µg/mL | > 64 µg/mL | > 64 µg/mL | – | – | – | – | – | – | – | –
7 | COc1ccc2nc(CN3CCN(S(=O)(=O)c4ccccc4F)CC3)cc(OC)c2c1 | 8 µg/mL (≈ 18 µM) | 0.06 µg/mL (≈ 0.135 µM) | 2 µg/mL (≈ 4.49 µM) | > 64 µg/mL | 0.03 µg/mL (≈ 0.0673 µM) | 1 µg/mL (≈ 2.24 µM) | 8 µg/mL (≈ 18 µM) | 0.031 µg/mL (≈ 0.0696 µM) | > 64 µg/mL | 0.063 µg/mL (≈ 0.141 µM) | > 64 µg/mL | 32 µg/mL (≈ 71.8 µM) | 91.1% | Non-Toxic | Non-Toxic | Non-Toxic | 100.8% | < 12% | 97.7% | < 12%
